Source: PubChem BioAssay
Rows were chosen to be rich in hits. Some 2.4% of all compounds tested hit in one or more screens of this group.
miR122 inh: miR-122 Renilla sensor signal increase in Huh7, primary screen, miR-122 inhibitor project, cell-based, single point, plate reader. Huh7 miR-122 Renilla luciferase sensor, 48 h; neutral wells = 0, positive control = 100. activation (reporter increase), % at 12.5 µM. actives 0.3% (n = 340,000);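 active = mean replicate activation score at least 90 and every replicate individually at or above 90; inconclusive = only one of the two criteria met; inactive = neither criterion met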;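 also: higher luciferase means less miR-122 activity so hits act as miR-122 inhibitors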
Rtt109 HAT inh: inhibitors of C. albicans Rtt109/Vps75 HAT, primary screen, biochemical, ThioGlo CoA-SH fluorescence, plate reader. Histone acetyltransferase RTT109 (Candida albicans (strain SC5314 / ATCC MYA-2876)), …. purified Rtt109/Vps75, 4 h. AID 540336, 2011. actives 0.16% (n = 330,000). inhibition, % at 34.9 µM;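 active = inhibition of at least 50% in every replicate; inconclusive = best replicate reaches 50% inhibition but some replicates fall short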
dFosB act: activators of delta FosB homodimer, primary screen, biochemical, fluorescence polarization, TAMRA-CDK5 oligo, single point. actives 0.99% (n = 340,000). purified delta FosB; percent of positive-control signal above neutral wells. activation, % at 25 µM. Protein FosB (Mus musculus), P13346;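 active = mean activation above about 17%, with every replicate also reaching it, limit read from the data, passing the limit was not always enough; inconclusive = only one of the two conditions met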
Target sequence (P13346 whole entry, looked up): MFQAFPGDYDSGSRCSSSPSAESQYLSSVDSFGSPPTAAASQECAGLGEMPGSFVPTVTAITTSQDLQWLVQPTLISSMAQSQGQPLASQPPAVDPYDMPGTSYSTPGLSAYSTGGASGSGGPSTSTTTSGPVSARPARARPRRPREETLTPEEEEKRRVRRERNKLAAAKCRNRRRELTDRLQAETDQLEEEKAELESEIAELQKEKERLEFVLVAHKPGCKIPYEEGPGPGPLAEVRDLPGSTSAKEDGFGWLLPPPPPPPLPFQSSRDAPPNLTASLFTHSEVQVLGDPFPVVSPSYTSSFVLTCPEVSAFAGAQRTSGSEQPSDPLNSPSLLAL
GSIS activator: GLuc luminescence reporter in INS-1E cells, primary screen for activators of glucose-dependent secretion of insulin; INS-1E GLuc reporter insulin secretion, 2-3 h; activation, % at 16.6 µM; actives 0.61% (n = 370,000); AID 743287, 2014;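 active = lowest replicate activation of at least 40%, so every replicate reaches that level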;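 also: 0% = median of neutral control wells and 100% = median of IBMX positive control wells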
Cneo AK release: Cryptococcus neoformans cell lysis inducers, primary screen, AK release luminescence, single concentration; C. neoformans lysis, adenylate kinase release luminescence, 4 h; normalised: neutral wells 0, clomiphene wells 100; lysis activity, % at 15 µM; actives 0.2% (n = 360,000);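 active = mean lysis activity across replicates of at least 80%, whatever share of replicates individually reach that level; inactive = mean lysis activity below 80%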
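Test system: log-phase Cryptococcus neoformans yeast cells; Quantity: yeast cell density of 5 × 10^6 cells/mL; Buffer or medium: YPD; Doses: single compound concentration per well; Timing: 4 h at 37 °C static, read 1 h later; Measured by: AK luminescence; Read-out basis: lysis from increased AK signal; Control set: Clomiphene as positive control.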
Env fusion inh: inhibitors of HIV-1 Env-driven cell-cell fusion, primary screen, HeLa-JRFL effector, CEM21 target cells, luciferase. actives 1.1% (n = 360,000). inhibition, % at 12.3 µM;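 active = mean replicate inhibition score of at least 50 and every replicate individually at or above 50; inconclusive = only one of the two criteria met; inactive = mean below 50 and not all replicates reaching 50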;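 also: 0% = plate neutral controls and 100% = maraviroc near 300 nM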
Numbers without * were called inactive; [ ] = another dose, or the depositor's remark.

`CN(c1ccc(F)cc1)S(=O)(=O)c1ccc(Cl)c(C(=O)NCC2CCCO2)c1` (stereo not given) gave miR122 inh 4, Rtt109 HAT inh -9, dFosB act 2, GSIS activator 43*, Cneo AK release -2 and Env fusion inh 0.
Screening CN1C(=O)c2cc(NC(=O)Cc3cccs3)ccc2OC[C@@H]2O[C@H](CC(=O)NCc3ccc(-c4ccccc4)cc3)CC[C@@H]21 returned miR122 inh 188*[16.7 µM], Cneo AK release -3 and Env fusion inh 28[16.7 µM].
COc1cccc(NC(=O)CSc2ccc(-c3ccco3)nn2)c1 was read as miR122 inh -1, Rtt109 HAT inh 2, dFosB act -14, GSIS activator -19, Cneo AK release -1 and Env fusion inh 0.
Screening CN(C)CC(=O)Nc1ccc2c(c1)[C@@H]1C[C@H](CC(=O)NCCc3ccccc3)O[C@H](CO)[C@@H]1O2 returned miR122 inh -3[16.7 µM], GSIS activator 15, Cneo AK release -3 and Env fusion inh 1[16.7 µM].
`C[C@@H]1CN([C@H](C)CO)C(=O)c2cc(NS(=O)(=O)c3ccc(F)cc3)ccc2O[C@@H](C)CCCCO[C@@H]1CN(C)C(=O)CCCN(C)C` gave miR122 inh 4[16.7 µM], GSIS activator 28, Cneo AK release 1 and Env fusion inh 10[16.7 µM].
For CC(C)OCC(O)CN1CCN(CCN2C(=O)c3cccc4cccc(c34)C2=O)CC1 (stereo not given) the results were miR122 inh -5, Rtt109 HAT inh 0, dFosB act inconclusive, GSIS activator 1, Cneo AK release 0 and Env fusion inh 1.
`COc1ccc(NC(=O)N2CCC3(CC2)CN(CC2CC2)[C@@H](CO)c2c3c3ccc(OC)cc3n2C)cc1` gave GSIS activator -5.
Screening COc1cc(-c2nnc(SCC(=O)OC3CCCCC3)o2)cc(OC)c1OC returned miR122 inh -1, Rtt109 HAT inh 59*, dFosB act -14, GSIS activator -13, Cneo AK release -7 and Env fusion inh 8.
Screening Cc1nc2sccn2c1-c1csc(NCc2ccccc2)n1 returned miR122 inh -3, Rtt109 HAT inh -4, dFosB act -3, Cneo AK release -8 and Env fusion inh 95*.
`COCC(=O)N1CC2(C1)CN(C(=O)c1ccccn1)[C@H](CO)c1c2c2ccc(OC)cc2n1C` gave GSIS activator 9.
`COc1ccc(S(=O)(=O)N(C)C[C@H]2Oc3c(NC(=O)Nc4ccc(C(F)(F)F)cc4)cccc3C(=O)N([C@@H](C)CO)C[C@H]2C)cc1` gave miR122 inh -16[16.7 µM], GSIS activator -19, Cneo AK release -3 and Env fusion inh 108*[16.7 µM].
COc1ccc(C#Cc2cnc3c(c2)C(=O)N([C@@H](C)CO)C[C@H](C)[C@@H](CN(C)C(=O)CC2CC2)O3)cc1 was read as miR122 inh -15[16.7 µM], GSIS activator -16 and Cneo AK release 88*.
For CC(C)NC(=O)N(C)C[C@H]1Oc2c(NC(=O)Nc3ccc(C(F)(F)F)cc3)cccc2C(=O)N([C@@H](C)CO)C[C@H]1C the results were miR122 inh 4[16.7 µM], GSIS activator 7, Cneo AK release 2 and Env fusion inh 56*[16.7 µM].
`C[C@@H]1CCCCO[C@H](CN(C)S(=O)(=O)c2ccccc2)[C@@H](C)CN([C@@H](C)CO)C(=O)c2cc(NC(=O)Nc3ccc(F)cc3)ccc2O1` gave miR122 inh -7[16.7 µM], GSIS activator -1, Cneo AK release 2 and Env fusion inh 23[16.7 µM].
Cc1ccc(F)cc1-c1nc(NC(C)C)nc2cc(-c3ccccc3)sc12 was read as miR122 inh 4, GSIS activator 66*, Cneo AK release 0 and Env fusion inh 13.
`C[C@@H]1CCCCO[C@H](CN(C)Cc2ccc(Cl)c(Cl)c2)[C@H](C)CN([C@@H](C)CO)C(=O)c2cc(NS(C)(=O)=O)ccc2O1` gave miR122 inh -14[16.7 µM], GSIS activator -6, Cneo AK release -1 and Env fusion inh 23[16.7 µM].
Screening CO[C@@H]1CN(C)C(=O)c2cc(NS(=O)(=O)CC(F)(F)F)ccc2OC[C@H](C)N(C(=O)NC(C)C)C[C@@H]1C returned GSIS activator 8, Cneo AK release -4 and Env fusion inh -6[16.7 µM].
CC(C)C[C@@H]1NC(=O)[C@H]2C[C@@H](C(=O)NCc3ccc(F)cc3)[C@@H](c3cccc(OCCO)c3)N2C1=O was read as Cneo AK release -7 and Env fusion inh -6[16.7 µM].
For CCOc1ccc(N=Nc2ccc(O)c3ncccc23)cc1 the results were Rtt109 HAT inh -1, dFosB act -7, GSIS activator -2, Cneo AK release -1 and Env fusion inh 1.
CC(C)NC(=O)N(C)C[C@H]1OCCCC[C@@H](C)Oc2ccc(NC(=O)c3ccccc3)cc2C(=O)N([C@@H](C)CO)C[C@H]1C was read as miR122 inh -3[16.7 µM], GSIS activator -2, Cneo AK release 0 and Env fusion inh 3[16.7 µM].
`CC(NC(=O)c1ccccc1NC(=O)CN1CCc2ccccc2C1)c1ccccc1` (stereo not given) gave miR122 inh 0, Rtt109 HAT inh 5, dFosB act -8, GSIS activator -11, Cneo AK release -1 and Env fusion inh 69*.
Screening O=C(CSc1nc2ccccc2c(=O)n1Cc1ccco1)c1ccc(F)cc1 returned miR122 inh 5, Rtt109 HAT inh -4, dFosB act -12, Cneo AK release 0 and Env fusion inh 58*.
Screening CC(=C/c1ccccc1)/C=N/NC(=O)c1nnn(-c2nonc2N)c1CN1CCC(C)CC1 returned miR122 inh 1, Rtt109 HAT inh 1, dFosB act -12, GSIS activator -39, Cneo AK release 0 and Env fusion inh 22.
CO[C@H]1CN(C)C(=O)c2ccc(NC(=O)c3ccccc3F)cc2OC[C@@H](C)N(C(C)=O)C[C@@H]1C was read as GSIS activator -6 and Cneo AK release 7.
`CCOC(=O)c1c(C)[nH]c(C(=O)COC(=O)c2cnccn2)c1C` gave miR122 inh 1, Rtt109 HAT inh 9, dFosB act -4, GSIS activator 70*, Cneo AK release 2 and Env fusion inh 33.
Screening N#C[C@@H]1[C@@H](c2ccccc2-c2ccccc2F)[C@H](CO)N1C(=O)C1CCC1 returned GSIS activator 10.
For CCCC(=O)OCCNc1cc(Sc2nc3ccccc3[nH]2)c2nonc2c1[N+](=O)[O-] the results were miR122 inh -25, Rtt109 HAT inh 6, dFosB act 16, GSIS activator 76*, Cneo AK release -16 and Env fusion inh -32.
`CN(CC(=O)Nc1ccccc1Cl)C(=O)COC(=O)c1ccc(C(F)(F)F)cc1` gave miR122 inh -2, Rtt109 HAT inh 13, dFosB act -8, GSIS activator -37, Cneo AK release -1 and Env fusion inh -2.
`CCCCc1c(-c2ccccc2OC)ncn1C(C)c1ccc(Cl)cc1` (stereo not given) gave GSIS activator 55* and Env fusion inh -8.
